In ChEMBL document CHEMBL4428054, “Synthesis of Fluorescent Binaphthyl Amines That Bind c-MYC G-Quadruplex DNA and Repress c-MYC Expression” (J Med Chem, 2016):
The source made the active and inactive calls. The rule behind the calls is not given here.

Legend:
Quadruplex DNA [1] = test: Stabilization of 5'-FAM and 3'-TAMRA-labeled c-MYC G-quadruplex (unknown origin) assessed as change in melting temperature at 1 uM by FRET assay; type: nucleic-acid assay; conditions: unidentified
How it was run: (§1)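 FRET melting of dual-labelled (5′-FAM/3′-TAMRA) promoter quadruplexes or duplex in 60 mM potassium cacodylate buffer, pH 7.4. ΔTm is taken against ligand-free Tm. The ligand was tested across a concentration series. Maximum measurable Tm is 93 °C.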

Quadruplex DNA [2] = test: Stabilization of 5'-FAM and 3'-TAMRA-labeled c-KIT1 G-quadruplex (unknown origin) assessed as change in melting temperature at 1 uM by FRET assay; type: nucleic-acid assay; conditions: unidentified; how it was run: as §1
Quadruplex DNA [3] = test: Stabilization of 5'-FAM and 3'-TAMRA-labeled c-KIT2 G-quadruplex (unknown origin) assessed as change in melting temperature at 1 uM by FRET assay; type: nucleic-acid assay; conditions: unidentified; how it was run: as §1
Quadruplex DNA [4] = test: Stabilization of 5'-FAM and 3'-TAMRA-labeled k-RAS G-quadruplex (unknown origin) assessed as change in melting temperature at 1 uM by FRET assay; type: nucleic-acid assay; conditions: unidentified; how it was run: as §1
dsDNA [5] = test: Stabilization of 5'-FAM and 3'-TAMRA-labeled dsDNA (unknown origin) assessed as change in melting temperature at 1 uM by FRET assay; type: nucleic-acid assay; how it was run: as §1
dsDNA [6] = test: Stabilization of 5'-FAM and 3'-TAMRA-labeled dsDNA (unknown origin) assessed as change in melting temperature at 5 uM by FRET assay; type: nucleic-acid assay; how it was run: as §1
[7] = Selectivity for 5'-FAM and 3'-TAMRA-labeled c-MYC G-qudaruplex (unknown origin) over 5'-FAM and 3'-TAMRA-labeled c-KIT1 G-qudaruplex (unknown origin)
unidentified [8] = test: Selectivity for 5'-FAM and 3'-TAMRA-labeled c-MYC G-quadruplex (unknown origin) over 5'-FAM and 3'-TAMRA-labeled c-KIT2 G-quadruplex (unknown origin)
unidentified [9] = test: Selectivity for 5'-FAM and 3'-TAMRA-labeled c-MYC G-quadruplex (unknown origin) over 5'-FAM and 3'-TAMRA-labeled k-RAS G-quadruplex (unknown origin)
Quadruplex DNA [10] = test: Stabilization of 5'-FAM and 3'-TAMRA-labeled c-MYC G-quadruplex (unknown origin) assessed as change in melting temperature at 1 uM in presence of 100 nM to 10 uM dsDNA by FRET assay; type: nucleic-acid assay; conditions: unidentified
Quadruplex DNA [11] = test: Stabilization of 5'-FAM and 3'-TAMRA-labeled k-RAS G-quadruplex (unknown origin) assessed as change in melting temperature at 1 uM in presence of 100 nM to 10 uM dsDNA by FRET assay; type: nucleic-acid assay; conditions: unidentified
Quadruplex DNA [12] = test: Stabilization of 5'-FAM and 3'-TAMRA-labeled c-KIT1 G-quadruplex (unknown origin) assessed as change in melting temperature at 1 uM in presence of 100 nM to 10 uM dsDNA by FRET assay; type: nucleic-acid assay; conditions: unidentified
Quadruplex DNA [13] = test: Stabilization of 5'-FAM and 3'-TAMRA-labeled c-KIT2 G-quadruplex (unknown origin) assessed as change in melting temperature at 1 uM in presence of 100 nM to 10 uM dsDNA by FRET assay; type: nucleic-acid assay; conditions: unidentified
Quadruplex DNA [14] = test: Binding affinity to pre-annealed c-MYC G-quadruplex (unknown origin) assessed as hypochromacity at 20 uM in 10 mM Tris.HCl buffer containing 100 mM KCl at pH 7.4 by UV/Visible spectroscopy; type: nucleic-acid assay; conditions: unidentified
How it was run: (§2)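 UV–vis titration of 20 μM ligand with preannealed c-MYC quadruplex (0–1.4 equiv) in 100 mM KCl, 10 mM Tris·HCl, pH 7.4. Hypochromicity was followed at the 362 nm ligand band, because the 298 nm band overlaps DNA absorbance. Kd was fitted with the Hill 1 equation.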

Quadruplex DNA [15] = test: Binding affinity to pre-annealed c-MYC G-quadruplex (unknown origin) in 10 mM Tris.HCl buffer containing 100 mM KCl at pH 7.4 by UV/Visible spectroscopy; type: nucleic-acid assay, unidentified; how it was run: as §2
dsDNA [16] = test: Binding affinity to dsDNA (unknown origin) in 10 mM Tris.HCl buffer containing 100 mM KCl at pH 7.4 by UV/Visible spectroscopy; type: nucleic-acid assay
Quadruplex DNA [17] = test: Binding affinity to pre-annealed c-MYC G-quadruplex (unknown origin) assessed as increase in fluorescence intensity at 1 uM in 100 mM KCl, 10 mM Tris.HCl at pH 7.4 by fluorescence spectroscopy relative to untreated control; type: nucleic-acid assay; conditions: unidentified
How it was run: (§3)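 Fluorescence titration in 100 mM KCl, 10 mM Tris·HCl, pH 7.4. Excitation was 350 nm and emission was read at the 430 nm maximum. Ligand (1 μM for c-MYC) was titrated with increasing quadruplex or ds DNA, up to 20 equiv. Change in intensity was scored, and Kd was derived from the titration curves.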

Quadruplex DNA [18] = test: Binding affinity to pre-annealed c-MYC G-quadruplex (unknown origin) in 100 mM KCl, 10 mM Tris.HCl at pH 7.4 by fluorescence spectroscopy relative to untreated control; type: nucleic-acid assay, unidentified; how it was run: as §3
Quadruplex DNA [19] = test: Binding affinity to pre-annealed c-KIT1 G-quadruplex (unknown origin) in 100 mM KCl, 10 mM Tris.HCl at pH 7.4 by fluorescence spectroscopy relative to untreated control; type: nucleic-acid assay, unidentified; how it was run: as §3
Quadruplex DNA [20] = test: Binding affinity to pre-annealed c-KIT2 G-quadruplex (unknown origin) in 100 mM KCl, 10 mM Tris.HCl at pH 7.4 by fluorescence spectroscopy relative to untreated control; type: nucleic-acid assay, unidentified; how it was run: as §3
Quadruplex DNA [21] = test: Binding affinity to pre-annealed k-RAS G-quadruplex (unknown origin) in 100 mM KCl, 10 mM Tris.HCl at pH 7.4 by fluorescence spectroscopy relative to untreated control; type: nucleic-acid assay, unidentified; how it was run: as §3
dsDNA [22] = test: Binding affinity to 20 equivalents of dsDNA (unknown origin) in 100 mM KCl, 10 mM Tris.HCl at pH 7.4 by fluorescence spectroscopy relative to untreated control; type: nucleic-acid assay; how it was run: as §3
Quadruplex DNA [23] = test: Binding affinity to c-MYC G-quadruplex (unknown origin) by 1H-NMR spectroscopy; type: nucleic-acid assay; conditions: unidentified
How it was run: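 1D 1H NMR of c-MYC quadruplex DNA at different ligand:DNA ratios, monitoring imino and aromatic regions against partial signal assignments. Chemical shift perturbation or line broadening was noted separately at ratios below 1 and at ratios of 1 or above.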

Quadruplex DNA [24] = test: Effect on parallel topology of c-MYC G-quadruplex (unknown origin) at 0 to 5 equivalent by CD spectroscopy; type: nucleic-acid assay; conditions: unidentified
HeLa [25] = test: Cytotoxicity against human HeLa cells incubated for 24 hrs by MTT assay; type: functional, cell-based
How it was run: (§4)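 MTT growth-inhibition assay in HeLa, A549 and mouse C2C12 cells. Cells given 0.1% DMSO served as control. IC50 values were reported.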

A549 = test: Cytotoxicity against human A549 cells incubated for 24 hrs by MTT assay; type: functional, cell-based; conditions: A549, 24 h; how it was run: as §4
C2C12 = test: Cytotoxicity against mouse C2C12 cells incubated for 24 hrs by MTT assay; type: cell-based; conditions: C2C12, 24 h; how it was run: as §4
Quadruplex DNA [26] = test: Stabilization of c-MYC G-quadruplex in human HeLa cells assessed as reduction in c-MYC mRNA level at 5 uM incubated for 24 hrs by RT-PCR method; type: cell-based; set-up: scale not given: the % may be the effect or the level left
How it was run: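 qRT-PCR on HeLa cells treated 24 h at 1.0, 2.5 or 5.0 μM. c-MYC mRNA was normalised to GAPDH and compared with 0.1% DMSO-treated control.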

HeLa [27] = test: Effect on GAPDH mRNA expression in human HeLa cells at 1 to 5 uM incubated for 24 hrs by RT-PCR method; type: ADME, cell-based
Quadruplex DNA [28] = test: Stabilization of c-MYC G-quadruplex in human HeLa cells assessed as reduction in c-MYC mRNA level at 5 uM incubated for 24 hrs by Western blot method; type: cell-based; set-up: scale not given: the % may be the effect or the level left; conditions: in the assay text read “c-MYC protein level” for “c-MYC mRNA level”
How it was run: (§5)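 Western blot of HeLa lysates after 24 h at 1, 2.5 or 5 μM, with DMSO control. c-MYC was probed, GAPDH served as loading control, and bands were quantified by densitometry.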

HeLa [29] = test: Effect on GAPDH protein expression in human HeLa cells at 1 to 5 uM incubated for 24 hrs by Western blot method; type: ADME, cell-based; how it was run: as §5
[30] = Drug localization in nucleus of human HeLa cells at 5 uM incubated for 2 hrs by fluorescence microscopy; type: ADME, subcellular
How it was run: (§6)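 Intrinsic ligand fluorescence imaged by fluorescence microscopy in HeLa cells after 2 h at 5.0 μM. Merged images were used to assign nuclear versus cytoplasmic localisation.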

[31] = Drug localization in cytoplasm of human HeLa cells at 5 uM incubated for 2 hrs by fluorescence microscopy; type: ADME, subcellular; how it was run: as §6
HeLa [32] = test: Cell cycle arrest in human HeLa cells assessed as accumulation at subG1 phase at 5 uM incubated for 24 hrs by propidium iodide staining based flow cytometry (reference value: 2.2%); type: functional
HeLa [33] = test: Cell cycle arrest in human HeLa cells assessed as accumulation at G0/G1 phase at 5 uM incubated for 24 hrs by propidium iodide staining based flow cytometry (reference value: 61.5%); type: functional
HeLa [34] = test: Cell cycle arrest in human HeLa cells assessed as accumulation at S phase at 5 uM incubated for 24 hrs by propidium iodide staining based flow cytometry (reference value: 10.8%); type: functional
HeLa [35] = test: Cell cycle arrest in human HeLa cells assessed as accumulation at G2/M phase at 5 uM incubated for 24 hrs by propidium iodide staining based flow cytometry (reference value: 25.5%); type: functional
HeLa [36] = test: Induction of apoptosis in human HeLa cells assessed as viable cell level at 5 uM incubated for 24 hrs by Annexin V-FITC staining based flow cytometry; type: functional
HeLa [37] = test: Induction of apoptosis in human HeLa cells assessed as early apoptotic cells level at 5 uM incubated for 24 hrs by Annexin V-FITC staining based flow cytometry (reference value: 1.1%); type: functional
HeLa [38] = test: Induction of apoptosis in human HeLa cells assessed as late apoptotic cells level at 5 uM incubated for 24 hrs by Annexin V-FITC staining based flow cytometry (reference value: 0.8%); type: functional
HeLa [39] = test: Induction of apoptosis in human HeLa cells assessed as necrotic cells level at 5 uM incubated for 24 hrs by Annexin V-FITC staining based flow cytometry (reference value: 0.1%); type: functional

Structure (SMILES): O=C(O)c1ccc(Nc2ccc(-c3ccc(Nc4ccc(C(=O)O)cc4)c4ccccc34)c3ccccc23)cc1
- ΔTm (Quadruplex DNA [1]): 4.5 °C
- ΔTm (Quadruplex DNA [2]): 2.5 °C
- ΔTm (Quadruplex DNA [3]): 2.8 °C
- ΔTm (Quadruplex DNA [4]): 3.8 °C
- ΔTm (dsDNA [5]): 0.5 °C

Structure (SMILES): CN(C)CCCn1cc(CNC(=O)c2ccc(Nc3ccc(-c4ccc(Nc5ccc(C(=O)NCc6cn(CCCN(C)C)nn6)cc5)c5ccccc45)c4ccccc34)cc2)nn1
- ΔTm (Quadruplex DNA [1]): 23 °C
- ΔTm (Quadruplex DNA [2]): 11 °C
- ΔTm (Quadruplex DNA [3]): 15 °C
- ΔTm (Quadruplex DNA [4]): 22 °C
- ΔTm (dsDNA [5]): 2 °C
- Activity (dsDNA [6]): inactive
- Selectivity ratio [7]: 3 to 5
- Selectivity ratio (unidentified [8]): 3 to 5
- Selectivity ratio (unidentified [9]): 3 to 5
- Activity (Quadruplex DNA [10]): Active
- Activity (Quadruplex DNA [11]): Active
- Activity (Quadruplex DNA [12]): Active
- Activity (Quadruplex DNA [13]): Active
- Activity (Quadruplex DNA [14]): 37%
- Kd (Quadruplex DNA [15]): 4.4 µM
- Activity (dsDNA [16]): inactive
- fold change (FC) (Quadruplex DNA [17]): 3.5
- Kd (Quadruplex DNA [18]): 4.2 µM
- Kd (Quadruplex DNA [19]): 10.2 µM
- Kd (Quadruplex DNA [20]): 11.1 µM
- Kd (Quadruplex DNA [21]): 11.4 to 13.8 µM
- Activity (dsDNA [22]): inactive
- Activity (Quadruplex DNA [23]): Active
- Activity (Quadruplex DNA [24]): inactive
- IC50 (HeLa [25]): 5.53 µM
- IC50 (A549): ≥ 40 µM
- IC50 (C2C12): ≥ 40 µM
- Activity (Quadruplex DNA [26]): 58%
- Activity (HeLa [27]): Non-Toxic
- Activity (Quadruplex DNA [28]): 68%
- Activity (HeLa [29]): Non-Toxic
- Drug uptake [30]: Active
- Drug uptake [31]: Active
- Activity (HeLa [32]): 32.2%
- Activity (HeLa [33]): 33.7%
- Activity (HeLa [34]): 4.2%
- Activity (HeLa [35]): 29.9%
- Activity (HeLa [36]): Active
- Activity (HeLa [37]): 55.9%
- Activity (HeLa [38]): 12%
- Activity (HeLa [39]): 0.6%
